HCT116 bCat-KO – primary screen for growth suppressors in beta-catenin knockout HCT116 cells (colon tumor, human); 1.5% of 140,000 active; AID 818, 2007; viability, % at 10 µM; HCT116 beta-catenin knockout viability, CellTiter-Glo, 60 h; hits give low values;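 active means viability at or under a set limit, the compound median less 4 SD, cut at about 6% in these data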;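 further: 0% = Hyamine 1622 control at 20 µM and 100% = untreated cell control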
HUVEC prolif 384 – inhibitors of HUVEC proliferation, primary screen, cell-based, 384-well. CellTiter-Glo luminescence, 72 h; hits give low values. viability, % at 10 µM (by protocol). 1.1% of 86,000 active. AID 648, 2007;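 active means viability at or below 30%; inactive means viability above 30%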;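 further: 100% = median luminescence of DMSO-only cell control wells on each plate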
PTEN del growth – growth suppression of PTEN-null HCT116, primary screen, cell-based, CellTiter-Glo; viability, % at 10 µM; 1.2% of 140,000 active; HCT116 PTEN-null viability, 60 h; hits give low values;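 active means viability at or below a set limit, 4 SD under the median of all tested compounds, cut at about 3.7% in these data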;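 further: PTEN knockout HCT116 line with beta catenin targeted HCT116 as companion control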
H69AR growth 86K – proliferation blockers of H69AR lung cancer cells, primary screen, cell-based, human, 86K library | viability, % at 10 µM | H69AR lung tumor viability, ATP luminescence, 72 h; hits give low values | 6% of 85,000 active;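 active means viability at or below 40%; inactive means viability above 40%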;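 further: multidrug resistant small cell line overexpressing MRP-1 efflux transporter; 100% = mean luminescence of untreated control wells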
Lung fibro prol – antiproliferative effect on LL 47 fibroblasts – human, LL 47 cells, CellTiter-Glo luminescence, primary screen; LL 47 human lung fibroblast viability, ATP luminescence; hits give low values; viability, % at 10 µM; 1.1% of 85,000 active;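 active means viability at or below 50% in the single dose screen; inactive means viability above 50%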;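 further: compound exposure lasted 72 h before the ATP readout; 100% = median luminescence of untreated cell-only wells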
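material = human LL 47 lung fibroblast cells | dosing = compounds added from tenfold dosing solution, 0.1% DMSO final | timing = overnight cell rest, 72 h compound treatment at 37 °C | measured by = CellTiter-Glo luminescence measuring cellular ATP | evaluation = % viability versus median cells-only luminescence | control set = cell-only wells, no compound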
Numbers without * were called inactive; / = not tested or not shown. The sample as a whole holds a higher share of hits than the screen did.

SMILES	HCT116 bCat-KO	HUVEC prolif 384	PTEN del growth	H69AR growth 86K	Lung fibro prol
CC1CCCC(C)N1C(=O)Cn1cc(/C=C2/C(=O)Nc3ccccc32)c2ccccc21 (stereo not given)	58	76	51	23*	82
Cc1oc(-c2ccccc2F)nc1CN1CCC(C(=O)NCCC2=CCCCC2)CC1	10	20*	19	81	90
FC(F)(F)c1cc(-c2ccco2)nc(-n2cnc3ccccc32)n1	85	82	73	25*	95
CCN(CC)c1ccc(N=Cc2ccc([N+](=O)[O-])o2)cc1	4.7*	/	1.9*	/	/
CCCc1nc([N+](=O)[O-])c(S(=O)(=O)c2ccccc2)n1CC(C)C	3.3*	/	2.9*	/	/
Cc1cccc(CSC2=NCCN2C(=O)c2ccc(Br)o2)c1	88	103	77	88	112
O=C(/C=C/c1ccccc1)c1ccccc1	2.1*	78	2.0*	1.5*	86
O=C(CSc1nnc(-c2cccs2)n1-c1ccccc1)NCC1CCCO1 (stereo not given)	94	106	98	92	98
CCCC1N2CC3([N+](=O)[O-])CN1CC([N+](=O)[O-])(C2)C3(C)C (stereo not given)	92	/	103	/	/
N#Cc1ccc(C2=NC(C(F)(F)F)(C(F)(F)F)c3c(n(Cc4ccco4)c(=O)[nH]c3=O)N2)cc1	71	58	57	35*	75
CC1(C)SC(=S)N(/N=C/c2ccccc2)C1N(O)C(=O)Nc1ccc([N+](=O)[O-])cc1 (stereo not given)	61	86	49	37*	86
CCCc1nn2c(=O)c(C(c3cccc(Cl)c3)c3c(O)nc4sc(CCC)nn4c3=O)c(O)nc2s1	88	/	90	/	/
CCN(CC)c1ccc(NC(=O)c2ccco2)c(C)c1	92	109	95	97	106
C=CCn1c(SCC(N)=O)nnc1-c1cc(Br)ccc1O	89	82	89	91	92
CC(=O)OCCCNc1cc(Sc2nc3ccccc3s2)c2nonc2c1[N+](=O)[O-]	3.7*	/	4	/	/
O=C1C=CC2C(c3ccc4c(c3)OCO4)CC1N2Cc1ccccc1 (stereo not given)	27	/	24	/	/
O=C(Nc1nnc(-c2ccccc2)o1)c1nc2ccccc2s1	/	67	/	29*	90
CCCC1CCC(C(=O)Nn2c(C)nc3ccccc3c2=O)CC1 (stereo not given)	93	92	89	94	95
CCOC(=O)C1=C(Cn2cnc3ccccc32)NC(=O)NC1c1cc(C)ccc1C (stereo not given)	53	96	40	16*	95
COc1ccc2[nH]c(=O)c(CN(C)C(=O)c3ccncc3)cc2c1	108	89	106	94	97
CC1CCCN(S(=O)(=O)c2ccc(C(=O)Nc3nnc(-c4ccccc4Cl)o3)cc2)C1 (stereo not given)	13	3.9*	8	31*	47*
O=C1CC(N2CCC(O)(c3ccc(Br)cc3)CC2)C(=O)N1c1ccc(Cl)cc1 (stereo not given)	102	/	101	/	/
CCCC(=O)Nc1nc2ccc(S(=O)(=O)N3CCCCC3)cc2s1	33	54	32	20*	48*
Brc1ccc(C2=Nn3c(nnc3-c3n[nH]c4c3CCC4)SC2)cc1	19	48	15	20*	41*
CC(=O)Nc1cc(NC(C)=O)cc(C(=O)OCC(=O)N2CC(C)OC(C)C2)c1 (stereo not given)	101	108	100	101	105
SMILES	HCT116 bCat-KO	HUVEC prolif 384	PTEN del growth	H69AR growth 86K	Lung fibro prol
CN(Cc1ccccc1)C(=O)C1CCCN(Cc2ccc(Cl)cc2)C1 (stereo not given)	61	97	66	87	94
O=C(CSc1ccccc1)Nc1ccc(-c2nc3ccccc3[nH]2)cc1	80	/	71	/	/
Cc1cc(C)nc(-n2nc(C)cc2NC(=O)c2cccc(S(=O)(=O)N3CCOCC3)c2)n1	75	/	83	/	/
CCC(CC)C(=O)Nc1ccc(C(=O)c2ccccc2)cc1	94	/	91	/	/
O=C(Nc1ccc(-c2nc3c(ccc4ccccc43)o2)cc1)c1ccco1	19	69	16	19*	40*
Cc1ccc2cc(CN(Cc3ccco3)C(=O)c3cccs3)c(=O)[nH]c2c1	12	61	13	21*	54
COc1ccc(-n2cc(-c3ccccc3)c3c(N4CCN(CCO)CC4)ncnc32)cc1	33	30*	18	58	74
CCOC(=O)c1c(C)nc2c(c1-c1cc(OC)ccc1OC)C(=O)c1ccccc1-2	92	/	86	/	/
CCOC(=O)c1c(NC(=O)CSc2nnnn2-c2ccc3c(c2)OCCO3)sc(C)c1C	77	93	82	36*	87
CN(C)CCCN(C(=O)CCc1ccccc1)c1nc2ccc(Cl)cc2s1	1.5*	/	1.7*	/	/
COc1cc2c(=O)n(Cc3ccco3)c(=O)n(CC(=O)c3cccc(Br)c3)c2cc1OC	29	57	4	2.4*	97
O=C(/C=C/c1cccc(OCc2ccccc2)c1)c1cccnc1	2.7*	/	0.7*	/	/
O=C(c1ccc2c(=O)n3c(nc2c1)CCCCC3)N1CCN(C(c2ccccc2)c2ccccc2)CC1	72	/	59	/	/
CC1=C(C(=O)Nc2ccccc2)C(c2ccc(C)o2)n2c(s/c(=C\c3ccco3)c2=O)=N1 (stereo not given)	89	69	84	3.5*	82
CCOC(=O)c1cnn(CCOC(=O)C2CC2)c1NC(=O)C1CC1	94	/	91	/	/
N#CC(=C1N=c2ccccc2=N1)c1c(O)[nH]c2ccccc12	87	/	84	/	/
Nc1nc(Nc2cccc(F)c2)nc2ccccc12	70	74	71	36*	/
COc1ccc(C(=O)Nc2ccccc2C(=O)NC(C(=O)NCc2ccco2)C(C)C)cc1 (stereo not given)	1.2*	44	2.0*	1.2*	39*
CCOc1ccc2[nH]c(=O)c(CN(CCc3ccccc3)C(=O)N3CCCC3)cc2c1	70	/	66	/	/
O=C(COC(=O)c1cc(-c2ccc(Cl)s2)nc2ccccc12)NCc1ccco1	53	64	62	27*	95
COc1ccc2oc(=O)c(-c3ccccc3C(=O)N3CCOCC3)cc2c1	91	/	98	/	/
COc1ccc(C(=O)Nc2ccc(-c3ccc(C)o3)cc2)cc1S(=O)(=O)N1CCOCC1	5.7*	53	11	22*	73
O=C1/C(=C\c2cccnc2)Sc2ccccc21	65	/	63	/	/
CCCOc1ccc(CC(=O)NCC2(c3ccccc3)CCOCC2)cc1OC	88	98	91	59	92
CC(=O)c1ccc(NC2=C(N3CCOCC3)C(=O)c3ccccc3C2=O)cc1	49	/	38	/	/
CC(C)Cn1c(C(C)C)nc([N+](=O)[O-])c1S(=O)(=O)c1ccc(F)cc1	2.1*	/	2.4*	/	/
O=C(Cc1cccc2ccccc12)NC(NC(=S)Nc1ccccc1Cl)C(Cl)(Cl)Cl (stereo not given)	38	/	16	/	/
Cc1nn(Cc2ccc(C(=O)Nc3nccs3)cc2)c(C)c1Cl	108	53	97	69	104
Cc1ccccc1Cn1nc(C)c(NC(=O)/C=C/c2cnn(C)c2)c1C	86	/	86	/	/
Cn1c(C(=O)N2CCCC(C(=O)NCCCSC3CCCCC3)C2)cc2sccc21 (stereo not given)	71	71	67	29*	94

Screening data deposited in PubChem BioAssay by SRMLSC.
